Laboratory results from ChEMBL document CHEMBL3045523, “The limonoids and their antitobacco mosaic virus (TMV) activities from Munronia unifoliolata Oliv” (J Agric Food Chem, 2012).
Converted amounts (≈) assume the structure as drawn. One block for each compound: values may come before it.

Key:
[1] = tested on: Tobacco mosaic virus; assay: Inhibition of Tobacco mosaic virus (TMV) infection in Nicotiana glutinosa assessed as infection inhibition rate at 25 ug/ml after 3 to 4 days by half-leaf method; assay type: functional
How it was run: (§1)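 Half-leaf protective assay on Nicotiana glutinosa local-lesion host at the 4–5 leaf stage. TMV U1, purified and diluted to 30 μg/mL in 0.01 M PBS, was mixed with compound solution (DMSO stock diluted in water) for 30 min. The mix was rubbed onto the left leaf half, with virus plus DMSO on the right half. Local lesions were counted 3–4 days later; three repetitions.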

[2] = tested on: Tobacco mosaic virus; assay: Inhibition of Tobacco mosaic virus (TMV) infection in Nicotiana glutinosa after 3 to 4 days by half-leaf method; assay type: functional, organism-based; how it was run: as §1
[3] = tested on: Tobacco mosaic virus; assay: Inhibition of Tobacco mosaic virus (TMV) infection in Nicotiana glutinosa assessed as infection inhibition rate at 20 ug/ml after 3 to 4 days by half-leaf method; assay type: functional; how it was run: as §1
[4] = tested on: Tobacco mosaic virus; assay: Inhibition of Tobacco mosaic virus (TMV) infection in Nicotiana glutinosa at 200 ug/ml after 3 to 4 days by half-leaf method; assay type: functional
How it was run: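 Curative half-leaf test on N. glutinosa. Leaves were mechanically inoculated with purified TMV U1 (30 μg/mL). After 2 h, compound (DMSO stock in water) was applied to the left half and DMSO to the right half. Lesions were counted after 3–4 days. Values are mean ± SD, n = 3.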

[5] = tested on: Tobacco mosaic virus; assay: Inhibition of Tobacco mosaic virus (TMV) infection in Nicotiana tabacum cv. K326 at 30 ug/ml by DAS-ELISA method; assay type: functional
How it was run: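 Leaf-disk test in N. tabacum cv. K326. Leaves were inoculated with TMV (30 μg/mL), and 1 cm disks were cut after 72 h. Disks were floated on compound, DMSO (negative) or mock solutions at 28 °C for 48 h. Virus in disks was measured by DAS-ELISA at OD405 against a TMV standard curve (0.23–3.75 μg/mL). Inhibition = (1 − treated/negative-control TMV) × 100%.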

[6] = tested on: Tobacco mosaic virus; assay: Inhibition of Tobacco mosaic virus (TMV) infection in Nicotiana glutinosa assessed as infection inhibition rate at 15 ug/ml after 3 to 4 days by half-leaf method; assay type: functional; how it was run: as §1
[7] = tested on: Tobacco mosaic virus; assay: Inhibition of Tobacco mosaic virus (TMV) infection in Nicotiana glutinosa assessed as infection inhibition rate at 10 ug/ml after 3 to 4 days by half-leaf method; assay type: functional; how it was run: as §1
[8] = tested on: Tobacco mosaic virus; assay: Inhibition of Tobacco mosaic virus (TMV) infection in Nicotiana glutinosa assessed as infection inhibition rate at 5 ug/ml after 3 to 4 days by half-leaf method; assay type: functional; how it was run: as §1
[9] = tested on: Tobacco mosaic virus; assay: Inhibition of Tobacco mosaic virus (TMV) infection in Nicotiana glutinosa assessed as infection inhibition rate at 30 ug/ml after 3 to 4 days by half-leaf method; assay type: functional; how it was run: as §1

Structure (SMILES): CNCC(=O)N[C@@H](CO)C(=O)N[C@H]1[C@H](O)[C@@H](O)[C@H](n2ccc(N)nc2=O)O[C@@H]1C(N)=O [NINGNANMYCIN]
inhibition at 25 µg/mL [1]: 38.3% | IC50 [2]: 52.1 µg/mL (≈ 117 µM) | inhibition at 20 µg/mL [3]: 32.1% | inhibition at 200 µg/mL [4]: 42.1% | inhibition at 30 µg/mL [5]: 56.5% | inhibition at 15 µg/mL [6]: 30.3% | inhibition at 10 µg/mL [7]: 25% | inhibition at 30 µg/mL [9]: 42.6%

Structure (SMILES): C=C1[C@@H]([C@@]2(C)C=CC(=O)OC(C)(C)[C@@H]2CC(=O)OC)[C@@H](OC(C)=O)[C@H](OC(C)=O)[C@@]2(C)[C@H](C3=CC(=O)OC3)C[C@H]3O[C@]132 [MUNRONOID O]
inhibition at 25 µg/mL [1]: 51.4% | IC50 [2]: 22.2 µg/mL (≈ 37.8 µM) | inhibition at 20 µg/mL [3]: 42.8% | inhibition at 200 µg/mL [4]: 50.2% | inhibition at 30 µg/mL [5]: 64.2% | inhibition at 15 µg/mL [6]: 33.4% | inhibition at 10 µg/mL [7]: 24.6% | inhibition at 5 µg/mL [8]: 11.2% | inhibition at 30 µg/mL [9]: 64.2%

Structure (SMILES): CC(=O)O[C@H]1C[C@@H](OC(C)=O)[C@@]2(C)CO[C@H]3[C@@H](O)[C@@]4(C)C5=CC[C@@H](c6ccoc6)[C@]5(C)CC[C@@H]4[C@]1(C)[C@@H]32 [DIACETYLVILASININ]
inhibition at 200 µg/mL [4]: 17.2% | inhibition at 30 µg/mL [9]: 14.6%

Structure (SMILES): C=C1[C@@H]([C@@]2(C)C=CC(=O)OC(C)(C)[C@@H]2CC(=O)OC)[C@@H](OC(C)=O)[C@H](OC(C)=O)[C@@]2(C)[C@@H](c3ccoc3)C[C@H]3O[C@]132 [NYMANIA]
inhibition at 25 µg/mL [1]: 49.8% | IC50 [2]: 22.3 µg/mL (≈ 39.1 µM) | inhibition at 20 µg/mL [3]: 40.2% | inhibition at 200 µg/mL [4]: 39.2% | inhibition at 30 µg/mL [5]: 55.4% | inhibition at 15 µg/mL [6]: 29.8% | inhibition at 10 µg/mL [7]: 19.6% | inhibition at 5 µg/mL [8]: 8.3% | inhibition at 30 µg/mL [9]: 58%

Structure (SMILES): C=C1[C@@H]([C@@]2(C)C=CC(=O)O[C@](C)(COC(C)=O)[C@@H]2CC(=O)OC)[C@@H](OC=O)[C@H](OC(=O)[C@H](O)[C@H](C)CC)[C@@]2(C)[C@@H](c3ccoc3)C[C@H]3O[C@]132 [MOMBASOL]
inhibition at 200 µg/mL [4]: 27.7% | inhibition at 30 µg/mL [5]: 39.3% | inhibition at 30 µg/mL [9]: 25.9%

Now from value to compound, other results behind:

IC50 [2]: 27.9 µg/mL (≈ 46.6 µM)
Structure (SMILES): C/C=C(\C)C(=O)O[C@H]1C[C@@H](OC(C)=O)[C@@]2(C)CO[C@H]3[C@@H](O)[C@@]4(C)C5=C[C@@H](O)[C@@H](c6ccoc6)[C@]5(C)[C@@H](OC)C[C@@H]4[C@]1(C)[C@@H]32 [MUNRONOID N]
inhibition at 25 µg/mL [1]: 44.6% | inhibition at 20 µg/mL [3]: 37.9% | inhibition at 200 µg/mL [4]: 24.5% | inhibition at 30 µg/mL [5]: 30.2% | inhibition at 15 µg/mL [6]: 26.4% | inhibition at 10 µg/mL [7]: 16.5% | inhibition at 5 µg/mL [8]: 8.3% | inhibition at 30 µg/mL [9]: 52%

IC50 [2]: 37 µg/mL (≈ 60.6 µM)
Structure (SMILES): CC(=O)O[C@H]1C[C@H]2[C@](C)(C3=CC[C@@H](c4ccoc4)[C@@]31C)[C@H](OC(=O)C=C(C)C)C[C@H]1C(C)(C)OC(=O)C[C@H](OC(C)=O)[C@@]12C [MUNRONOID M]
inhibition at 25 µg/mL [1]: 42.9% | inhibition at 20 µg/mL [3]: 33.5% | inhibition at 200 µg/mL [4]: 29.3% | inhibition at 30 µg/mL [5]: 45.7% | inhibition at 15 µg/mL [6]: 22.6% | inhibition at 10 µg/mL [7]: 11.5% | inhibition at 30 µg/mL [9]: 45.4%

IC50 [2]: 28.3 µg/mL (≈ 44 µM)
Structure (SMILES): CCC(C)C(O)C(=O)O[C@H]1C[C@H]2[C@](C)(C3=CC[C@@H](c4ccoc4)[C@@]31C)[C@H](OC(C)=O)C[C@H]1C(C)(C)OC(=O)C[C@H](OC(C)=O)[C@@]12C (stereo partly specified) [MUNRONOID K]
inhibition at 25 µg/mL [1]: 45.7% | inhibition at 20 µg/mL [3]: 38.7% | inhibition at 200 µg/mL [4]: 55.6% | inhibition at 30 µg/mL [5]: 67.2% | inhibition at 15 µg/mL [6]: 28.6% | inhibition at 10 µg/mL [7]: 18.7% | inhibition at 5 µg/mL [8]: 6.5% | inhibition at 30 µg/mL [9]: 51.9%

IC50 [2]: 34.6 µg/mL (≈ 60.6 µM)
Structure (SMILES): CC(=O)O[C@H]1C[C@H]2[C@](C)(C3=CC[C@@H](c4ccoc4)[C@@]31C)[C@H](OC(C)=O)C[C@H]1C(C)(C)OC(=O)C[C@H](OC(C)=O)[C@@]12C [MUNRONOID L]
inhibition at 25 µg/mL [1]: 43.9% | inhibition at 20 µg/mL [3]: 35.8% | inhibition at 200 µg/mL [4]: 34.6% | inhibition at 30 µg/mL [5]: 54.4% | inhibition at 15 µg/mL [6]: 25.7% | inhibition at 10 µg/mL [7]: 15.3% | inhibition at 5 µg/mL [8]: 4.4% | inhibition at 30 µg/mL [9]: 47.7%
